Experiments:
[1] = test system: Trypanosoma brucei brucei; experiment: Resistance factor, ratio of EC50 for diminazene-, pentamidine-, and melaminophenyl arsenical-resistant HAPT1-deficient Trypanosoma brucei brucei B48 to EC50 for wild type Trypanosoma brucei brucei Lister 427; assay type: functional
Outline: (§1)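 Resistance factor is the EC50 in the resistant line (TbAT1-KO or B48) divided by the EC50 in wild-type s427. […] Resistant and wild-type EC50s were compared by Student t-test.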

[2] = Selectivity index, ratio of EC50 for human HEK cells to EC50 for wild type Trypanosoma brucei brucei Lister 427; assay type: toxicity, cell-based, HEK293; details: for selectivity ratio: HEK cells, read-out: Ratio EC50; for Ratio EC50: hek293
Outline: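 Ratio of EC₅₀ in HEK cells to EC₅₀ in wild-type T. b. brucei s427, both from resazurin assays.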

[3] = test system: Trypanosoma brucei brucei; experiment: Resistance factor, ratio of EC50 for diminazene aceturate-resistant TbAT1 gene-deficient Trypanosoma brucei brucei AT1-KO to EC50 for wild type Trypanosoma brucei brucei Lister 427; assay type: functional; outline: as §1
[4] = test system: Trypanosoma brucei brucei; experiment: Antitrypanosomal activity against diminazene-, pentamidine-, and melaminophenyl arsenical-resistant HAPT1-deficient Trypanosoma brucei brucei B48 after 3 days by alamar blue assay; assay type: functional, organism-based
Outline: (§2)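 Bloodstream-form T. b. brucei (wild-type s427; TbAT1-KO, made from s427 by TbAT1 deletion; B48, selected from TbAT1-KO in vitro on pentamidine, lacking functional HAPT1). Cells were exposed to compound for 48 h, then resazurin (Alamar blue) was added for a further 24 h. A single fluorescence reading gave EC50.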

[5] = Selectivity index, ratio of EC50 for rat L6 cells to EC50 for Trypanosoma brucei rhodesiense STIB900; assay type: toxicity, cell-based; details: for selectivity ratio: L6 cells, read-out: Ratio EC50; for Ratio EC50: l6
Outline: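 Ratio of EC₅₀ in L6 cells to EC₅₀ against T. b. rhodesiense STIB900, both from Alamar blue assays.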

[6] = test system: Trypanosoma brucei brucei; experiment: Antitrypanosomal activity against wild type Trypanosoma brucei brucei Lister 427 after 3 days by alamar blue assay; assay type: functional, organism-based; outline: as §2
[7] = Cytotoxicity against human HEK cells after 3 days by alamar blue assay; assay type: cell-based, HEK293
Outline: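 Human embryonic kidney cells tested by resazurin (Alamar blue) assay: 48 h with compound, then 24 h more after dye addition, single reading; EC₅₀ derived.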

L6 = experiment: Cytotoxicity against rat L6 cells after 72 hrs by alamar blue assay; assay type: cell-based
[8] = test system: Trypanosoma brucei rhodesiense; experiment: Antitrypanosomal activity against Trypanosoma brucei rhodesiense STIB900 infected in rat L6 cells after 72 hrs by alamar blue assay; assay type: functional, organism-based
[9] = test system: Trypanosoma brucei brucei; experiment: Antitrypanosomal activity against diminazene aceturate-resistant TbAT1 gene-deficient Trypanosoma brucei brucei AT1-KO after 3 days by alamar blue assay; assay type: functional, organism-based; outline: as §2
[10] = Trypanosoma brucei, Lister 427, 72 h
[11] = Trypanosoma brucei, STIB900, 72 h
[12] = Trypanosoma brucei, AT1-KO, 72 h

Row | Structure (SMILES) | Ratio EC50 [1] | selectivity ratio [2] | Ratio EC50 [3] | EC50 ([4]; Trypanosoma brucei, B48, 72 h) | selectivity ratio [5] | EC50 [6, 10] | EC50 ([7]; Homo sapiens, HEK293, 72 h) | EC50 (L6; Rattus norvegicus, L6, 72 h) | EC50 [8, 11] | EC50 [9, 12] | Ratio EC50 [2] | EC50 [4] | Ratio EC50 [5] | EC50 [6] | EC50 ([7]; hek293) | EC50 (L6; l6) | EC50 [8] | EC50 [9]
1 | COc1ccccc1[P+](Cc1ccc(Cc2ccc(C[P+](c3ccccc3OC)(c3ccccc3OC)c3ccccc3OC)cc2)cc1)(c1ccccc1OC)c1ccccc1OC.[Br-].[Br-] | 0.8 | 2560 | 0.9 | 66 nM | 5 | 80 nM | 204000 nM | 1080 nM | 209 nM | 74 nM |  |  |  |  |  |  |  | 
2 | Cc1ccccc1[P+](Cc1ccc(C(=O)c2ccc(C[P+](c3ccccc3)(c3ccccc3)c3ccccc3C)cc2)cc1)(c1ccccc1)c1ccccc1.[Br-].[Br-] | 1.1 | 1100 | 1.2 | 220 nM | 88 | 200 nM | 214000 nM | 14000 nM | 160 nM | 240 nM |  |  |  |  |  |  |  | 
3 | C[P+](C)(Cc1ccc(CCc2ccc(C[P+](C)(C)c3ccccc3)cc2)cc1)c1ccccc1.[Br-].[Br-] | 0.5 | > 110 | 1 | 1800 nM | 40 | 2590 nM | > 300000 nM | 48600 nM | 1200 nM | 2620 nM |  |  |  |  |  |  |  | 
4 | CC[P+](Cc1ccc(C(=O)c2ccc(C[P+](CC)(c3ccccc3)c3ccccc3)cc2)cc1)(c1ccccc1)c1ccccc1.[Br-].[Br-] | 1.8 | > 300 | 2.2 | 1760 nM | > 204 | 970 nM | > 300000 nM | > 113000 nM | 554 nM | 2100 nM |  |  |  |  |  |  |  | 
5 | Cc1ccc([P+](Cc2ccc(CCCc3ccc(C[P+](c4ccc(C)cc4)(c4ccc(C)cc4)c4ccc(C)cc4)cc3)cc2)(c2ccc(C)cc2)c2ccc(C)cc2)cc1.[Cl-].[Cl-] | 0.6 |  | 0.7 |  |  |  |  |  |  |  | 127 | 62 nM | 27.3 | 100 nM | 12700 nM | 1720 nM | 63 nM | 66 nM
6 | Cc1cccc([P+](Cc2ccc(Oc3ccccc3)cc2)(c2cccc(C)c2)c2cccc(C)c2)c1.[Br-] | 0.6 | 876 | 0.8 | 17 nM | 62 | 28 nM | 24500 nM | 870 nM | 14 nM | 21 nM |  |  |  |  |  |  |  | 
7 | Cc1ccc([P+](Cc2ccc(C(=O)c3ccc(C[P+](c4ccc(C)cc4)(c4ccc(C)cc4)c4ccc(C)cc4)cc3)cc2)(c2ccc(C)cc2)c2ccc(C)cc2)cc1.[Br-].[Br-] | 0.8 |  | 1.6 | 90 nM |  | 110 nM |  |  |  |  | 1266 |  | 49 |  | 141000 nM | 10800 nM | 220 nM | 18 nM
8 | O=C(c1ccc(C[P+](c2ccc(F)cc2)(c2ccc(F)cc2)c2ccc(F)cc2)cc1)c1ccc(C[P+](c2ccc(F)cc2)(c2ccc(F)cc2)c2ccc(F)cc2)cc1.[Br-].[Br-] | 1.5 | > 350 | 2.5 | 1240 nM | 172 | 850 nM | > 300000 nM | 77400 nM | 450 nM | 2100 nM |  |  |  |  |  |  |  | 
9 | C[P+](Cc1ccc(C(=O)c2ccc(C[P+](C)(c3ccccc3)c3ccccc3)cc2)cc1)(c1ccccc1)c1ccccc1.[Br-].[Br-] | 1.3 | > 200 | 1.4 | 2050 nM | 177 | 1530 nM | > 300000 nM | 116000 nM | 656 nM | 2080 nM |  |  |  |  |  |  |  | 
10 | O=C(c1ccc(C[P+](c2cccs2)(c2cccs2)c2cccs2)cc1)c1ccc(C[P+](c2cccs2)(c2cccs2)c2cccs2)cc1.[Br-].[Br-] | 1 | 785 | 1.6 | 330 nM | 58 | 330 nM | 260000 nM | 16600 nM | 290 nM | 520 nM |  |  |  |  |  |  |  | 
11 | Cc1cccc([P+](Cc2ccc(Cc3ccc(C[P+](c4cccc(C)c4)(c4cccc(C)c4)c4cccc(C)c4)cc3)cc2)(c2cccc(C)c2)c2cccc(C)c2)c1.[Br-].[Br-] | 0.9 | 524 | 1 | 130 nM | 4 | 140 nM | 72600 nM | 939 nM | 231 nM | 140 nM |  |  |  |  |  |  |  | 
12 | COc1ccc([P+](Cc2ccc(C(=O)c3ccc(C[P+](c4ccc(OC)cc4)(c4ccc(OC)cc4)c4ccc(OC)cc4)cc3)cc2)(c2ccc(OC)cc2)c2ccc(OC)cc2)cc1.[Br-].[Br-] | 0.7 | 529 | 1.6 | 230 nM | 40 | 320 nM | 172000 nM | 11800 nM | 290 nM | 520 nM |  |  |  |  |  |  |  | 
13 | O=C(c1ccc(C[P+](Cc2ccccc2)(c2ccccc2)c2ccccc2)cc1)c1ccc(C[P+](Cc2ccccc2)(c2ccccc2)c2ccccc2)cc1.[Br-].[Br-] | 1.3 | > 370 | 1.3 | 1030 nM | 67 | 810 nM | > 300000 nM | 32000 nM | 480 nM | 1020 nM |  |  |  |  |  |  |  | 
14 | Cc1ccc([P+](Cc2ccc(CCc3ccc(C[P+](c4ccc(C)cc4)(c4ccc(C)cc4)c4ccc(C)cc4)cc3)cc2)(c2ccc(C)cc2)c2ccc(C)cc2)cc1.[Cl-].[Cl-] | 0.8 |  | 0.5 |  |  |  |  |  |  |  | 404 | 45 nM | 33.8 | 58 nM | 23300 nM | 1690 nM | 50 nM | 30 nM
15 | CCCCCC[P+](CCCCCC)(CCCCCC)Cc1ccc(C(=O)c2ccccc2)cc1.[Br-] | 1.9 | 1200 | 0.7 | 22 nM | 15 | 11 nM | 13400 nM | 1610 nM | 103 nM | 8 nM |  |  |  |  |  |  |  | 

— ChEMBL document CHEMBL2040794, “Synthesis and structure-activity analysis of new phosphonium salts with potent activity against African trypanosomes” (J Med Chem, 2012)
